Laboratory results from ChEMBL document CHEMBL1152308, “Cytotoxic phenanthrenequinones and 9,10-dihydrophenanthrenes from Calanthe arisanensis” (J Nat Prod, 2009).
In brackets after ≈: the same amount, converted by molar mass.

Tests used:
Type in all cases: functional, cell-based
[1] = Cytotoxicity against human KBVIN cells after 3 days by sulforhodamine B assay; conditions: 72 h
Outline: (§1)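 Freshly trypsinized cells seeded at 5000 per well; compounds added from DMSO-diluted stock. Cells grown in RPMI-1640 with 25 mM HEPES, 0.25% sodium bicarbonate, 10% FBS and 100 μg/mL kanamycin. After three days, attached cells fixed with cold 10% TCA and stained with 0.4% SRB. Bound dye solubilized and absorbance read at 562 nm. EC50 (50% growth reduction) averaged from at least three independent determinations.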

HCT-8 = assay: Cytotoxicity against human HCT8 cells after 3 days by sulforhodamine B assay; conditions: HCT-8, 72 h; outline: as §1
A549 = assay: Cytotoxicity against human A549 cells after 3 days by sulforhodamine B assay; conditions: A549, 72 h; outline: as §1
DU-145 = assay: Cytotoxicity against human DU145 cells after 3 days by sulforhodamine B assay; conditions: DU-145, 72 h; outline: as §1
PC-3 = assay: Cytotoxicity against human PC3 cells after 3 days by sulforhodamine B assay; conditions: PC-3, 72 h; outline: as §1
MCF7 = assay: Cytotoxicity against human MCF7 cells after 3 days by sulforhodamine B assay; conditions: MCF7, 72 h; outline: as §1
KB = assay: Cytotoxicity against human KB cells after 3 days by sulforhodamine B assay; conditions: 72 h; outline: as §1

Structure (SMILES)	EC50 [1] [µg/mL]	EC50 (HCT-8)	EC50 (A549)	EC50 (DU-145) [µg/mL]	EC50 (PC-3) [µg/mL]	EC50 (MCF7)	EC50 (KB) [µg/mL]
COc1cc(O)cc2c1-c1ccc(O)cc1CC2	7.92 (≈ 32.7 µM)	3.84 µg/mL	5.05 µg/mL	4.79 (≈ 19.8 µM)	2.82 (≈ 11.6 µM)	1.8 µg/mL	3.4 (≈ 14 µM)
COc1cc2c(cc1O)CCc1cc(O)cc(OC)c1-2	5.84 (≈ 21.4 µM)	4.55 µg/mL	4.24 µg/mL	5.38 (≈ 19.8 µM)	2.67 (≈ 9.81 µM)	2.59 µg/mL	3.9 (≈ 14.3 µM)
COc1cc(O)c(-c2c(O)cc(OC)c3c2CCc2cc(O)ccc2-3)c2c1-c1ccc(O)cc1CC2	3.96 (≈ 8.21 µM)	4.6 µg/mL	4.61 µg/mL	4.11 (≈ 8.52 µM)	5.37 (≈ 11.1 µM)	3.5 µg/mL	4.4 (≈ 9.12 µM)
COC1=CC(=O)c2ccc3ccccc3c2C1=O [ANNOQUINONE A]	–	–	–	–	–	–	0.16 (≈ 0.672 µM)
COc1cc2ccc3cccc(O)c3c2c(OC)c1O [BULBOPHYLLANTHRIN]	6.99 (≈ 25.9 µM)	5.26 µg/mL	5.06 µg/mL	8.29 (≈ 30.7 µM)	3.38 (≈ 12.5 µM)	3.26 µg/mL	5.63 (≈ 20.8 µM)
COc1cc2c(c(OC)c1O)-c1c(O)ccc(O)c1CC2 [CALANHYDROQUINONE A]	5.37 (≈ 18.6 µM)	4.57 µg/mL	3.58 µg/mL	5.84 (≈ 20.3 µM)	2.52 (≈ 8.74 µM)	2.31 µg/mL	3.47 (≈ 12 µM)
COc1c(O)cc2c(c1OC)-c1c(O)ccc(O)c1CC2 [CALANHYDROQUINONE B]	5.24 (≈ 18.2 µM)	5.16 µg/mL	4.07 µg/mL	5.46 (≈ 18.9 µM)	2.62 (≈ 9.09 µM)	3.28 µg/mL	3.75 (≈ 13 µM)
COc1cc2c(c(OC)c1OC)-c1c(O)ccc(O)c1CC2 [CALANHYDROQUINONE C]	4.73 (≈ 15.6 µM)	3.96 µg/mL	2.36 µg/mL	3.78 (≈ 12.5 µM)	0.85 (≈ 2.81 µM)	1.7 µg/mL	2.86 (≈ 9.46 µM)
COc1cc(O)c2c(c1)CCc1ccc(O)c(OC)c1-2 [CALANPHENANTHRENE A]	5.48 (≈ 20.1 µM)	6.73 µg/mL	7.71 µg/mL	13.2 (≈ 48.5 µM)	7.06 (≈ 25.9 µM)	6.52 µg/mL	11.8 (≈ 43.3 µM)
COC1=CC(=O)c2ccc3cc(OC)c(OC)c(O)c3c2C1=O [CALANQUINONE A]	0.45 (≈ 1.43 µM)	0.2 µg/mL	0.19 µg/mL	0.34 (≈ 1.08 µM)	0.16 (≈ 0.509 µM)	< 0.02 µg/mL	0.32 (≈ 1.02 µM)
COC1=CC(=O)c2ccc3cc(OC)c(O)c(OC)c3c2C1=O [CALANQUINONE B]	13.3 (≈ 42.3 µM)	4.56 µg/mL	4.54 µg/mL	6.45 (≈ 20.5 µM)	1.55 (≈ 4.93 µM)	1.81 µg/mL	6.46 (≈ 20.6 µM)
COc1cc2c(c(OC)c1O)C1=C(CC2)C(=O)C=CC1=O [CALANQUINONE C]	4.68 (≈ 16.3 µM)	4.14 µg/mL	3.58 µg/mL	4.34 (≈ 15.2 µM)	2.07 (≈ 7.23 µM)	2.12 µg/mL	2.97 (≈ 10.4 µM)
COc1cc(O)c(-c2c(O)cc(OC)c3c2ccc2cc(O)ccc23)c2c1-c1ccc(O)cc1CC2 [CIRRHOPETALANTHRIN]	–	7.3 µM	11.2 µM	–	–	12.5 µM	–
CC(=O)O[C@H]1C(=O)[C@@]2(C)[C@H]([C@H](OC(=O)c3ccccc3)[C@]3(O)C[C@H](OC(=O)[C@H](O)[C@@H](NC(=O)c4ccccc4)c4ccccc4)C(C)=C1C3(C)C)[C@]1(OC(C)=O)CO[C@@H]1C[C@@H]2O [PACLITAXEL]	2.16 (≈ 2.53 µM)	0.21 µg/mL	< 0.005 µg/mL	< 0.005	0.0097 (≈ 0.0114 µM)	0.0072 µg/mL	< 0.005
COC1=CC(=O)c2ccc3cc(OC)c(OC)cc3c2C1=O [SPHENONE A]	–	–	–	–	–	–	2.7 (≈ 9.05 µM)
